Here are results for six molecules from ChEMBL document CHEMBL1649566, “In vitro activity of antifolate and polymorphism in dihydrofolate reductase of Plasmodium falciparum isolates from the Kenyan coast: emergence of parasites with Ile-164-Leu mutation” (Antimicrob Agents Chemother, 2009).

pIC50: −log10 of the molar value.

Format in all cases: functional, organism-based
Assay [1] has as its system Plasmodium falciparum. Briefly: Antimalarial activity against pyrimethamine-resistant Plasmodium falciparum V1S expressing DHFR quadruple mutant with point mutations at codons 108, 51, 59 and 164 gene by [3H]hypoxanthine incorporation assay.
In assay [2] the test system is Plasmodium falciparum. As to the kind of experiment: Antimalarial activity against Plasmodium falciparum isolate Kil-164 expressing DHFR Ser108Asn, Asn51Ile, Cys59Arg and Ile164Leu quadruple mutant by [3H]hypoxanthine incorporation assay. In a few lines: (§1)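 Kenyan isolates (Kilifi, 2006–2008) adapted to long-term in vitro culture; dhfr codons 108, 51, 59, 164 genotyped by PCR-RFLP. Cultured in RPMI 1640 with 10% human serum, 25 mM bicarbonate, 2 mM glutamine, 25 mM HEPES, 5 nM para-aminobenzoic acid, 23 nM folic acid, in washed human erythrocytes. Graded drug concentrations; [3H]hypoxanthine incorporation; IC50 by nonlinear regression of dose-response.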

In assay [3] the test system is Plasmodium falciparum. Briefly: Antimalarial activity against Plasmodium falciparum Kenyan isolates by [3H]hypoxanthine incorporation assay.
For assay [4], the system named is Plasmodium falciparum. As to the kind of experiment: Antimalarial activity against Plasmodium falciparum Kenyan isolates expressing DHFR Ser108Asn, Asn51Ile and Cys59Arg triple mutant by [3H]hypoxanthine incorporation assay. The gist of the method:
as §1

Assay [5] has as its system Plasmodium falciparum. Briefly: Antimalarial activity against pyrimethamine-sensitive Plasmodium falciparum 3D7 expressing wild type DHFR by [3H]hypoxanthine incorporation assay.
The subject of assay [6] is Plasmodium falciparum. As to the kind of experiment: Antimalarial activity against Plasmodium falciparum Kenyan isolates expressing DHFR Ser108Asn and Cys59Arg or Ser108Asn and Asn51Ile double mutant by [3H]hypoxanthine incorporation assay. The gist of the method: as §1

For the molecule `CC1(C)N=C(N)N=C(N)N1OCCCOc1cc(Cl)c(Cl)cc1Cl`, the negative logarithm of the IC50 (pIC50) was 10.20 in the assay on Plasmodium falciparum [1]; 10.92 in the assay on Plasmodium falciparum [2]; 10.14 in the assay with Plasmodium falciparum [3]; 10.00 in the assay on Plasmodium falciparum [4]; 10.82 in the assay with Plasmodium falciparum [5]; 10.16 in the assay with Plasmodium falciparum [6].
On to `CC1(C)N=C(N)N=C(N)N1c1ccc(Cl)c(Cl)c1` [CHLORCYCLOGUANIL], for which the pIC50 with Plasmodium falciparum [1] is 7.03; in the assay with Plasmodium falciparum [2] it was 7.06; in the assay with Plasmodium falciparum [3], 7.42; in the assay with Plasmodium falciparum [4], 7.40; in the assay on Plasmodium falciparum [5], 10.96; in the assay on Plasmodium falciparum [6], 7.42.
As for `CN(Cc1cnc2nc(N)nc(N)c2n1)c1ccc(C(=O)N[C@@H](CCC(=O)O)C(=O)O)cc1` [METHOTREXATE], the pIC50 with Plasmodium falciparum [1] is 7.40; in the assay on Plasmodium falciparum [2], 7.25; in the assay with Plasmodium falciparum [3], 7.08; in the assay with Plasmodium falciparum [4], 7.08; with Plasmodium falciparum [5] it was 7.30; in the assay with Plasmodium falciparum [6], 7.07.
As for `CCc1nc(N)nc(N)c1-c1ccc(Cl)cc1` [PYRIMETHAMINE], the negative logarithm of the IC50 (pIC50) is 5.16 in the assay with Plasmodium falciparum [1], 6.13 with Plasmodium falciparum [3] and 8.41 in the assay on Plasmodium falciparum [5].
Take `COc1cc(Cc2cnc(N)nc2N)cc(OC)c1OC` [TRIMETHOPRIM]: the pIC50 in the assay on Plasmodium falciparum [1] is 3.99; in the assay on Plasmodium falciparum [2] it was 3.81; in the assay with Plasmodium falciparum [3], 4.53; in the assay with Plasmodium falciparum [4], 4.47; with Plasmodium falciparum [5] it was 6.39; in the assay with Plasmodium falciparum [6] it was 5.03.
Turning to `COc1cc(NCc2ccc3nc(N)nc(N)c3c2C)cc(OC)c1OC` [TRIMETREXATE], the pIC50 in the assay on Plasmodium falciparum [1] was 7.61; in the assay with Plasmodium falciparum [2], 7.35; in the assay with Plasmodium falciparum [3], 7.52; with Plasmodium falciparum [4], 7.68; in the assay on Plasmodium falciparum [5], 8.72; in the assay with Plasmodium falciparum [6] it was 7.39.

What is called pIC50 is the IC50 on a negative log10 scale, so that one unit is a factor of ten. Low readings indicate a large IC50, high ones a small IC50.
